Hits are enriched below; roughly 3% of the tested compounds scored in any of these assays.
MC4R ag barr: activates human MC4R beta-arrestin recruitment | 360,000 compounds, 0.98% hits | AID 540308 | P32245 | U2OS MC4R beta-arrestin complementation, luminescence; percent of melanotan II response, DMSO zero | activation, % at 8.9 µM;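 active means activation above a per-plate cutoff, the mean activation of sample wells on that plate plus 3 SD, cut at about 8% in these data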
B2AR ag: human beta-2 adrenergic receptor agonism by FAP. P07550. Am2.2-beta2AR cells, FAP receptor internalization, flow cytometry. response, % (no concentration beside the values). 340,000 compounds, 0.43% hits. AID 504454;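 active means response above a set limit, near 3 SD of response in nonfluorescent compounds, cut at about 42% in these data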
PfG6PD inh: PfG6PD (Plasmodium falciparum) enzyme inhibition. PfGluPho enzyme, NADPH resazurin-diaphorase fluorescence. inhibition, % at 20 µM. 350,000 compounds, 0.78% hits. AID 504690;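 active means inhibition reaching at least a set limit at 20 µM in the primary screen, cut at about 59% in these data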;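 further: 0% = DMSO wells with substrate and 100% = DMSO wells lacking glucose-6-phosphate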
ABHD5-PLIN5 inh: ABHD5-PLIN5 protein interaction inhibition; 360,000 compounds, 0.78% hits; inhibition, % at 4 µM; Split G. princeps luciferase complementation, luminescence, 4 h; Q00G26+Q8WTS1; AID 602281;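 active means inhibition above the mean inhibition across every tested compound plus 3 SD, cut at about 22% in these data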;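 further: 0% = DMSO only wells and the 100% control is not disclosed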
Target sequence (Q00G26 whole entry, looked up): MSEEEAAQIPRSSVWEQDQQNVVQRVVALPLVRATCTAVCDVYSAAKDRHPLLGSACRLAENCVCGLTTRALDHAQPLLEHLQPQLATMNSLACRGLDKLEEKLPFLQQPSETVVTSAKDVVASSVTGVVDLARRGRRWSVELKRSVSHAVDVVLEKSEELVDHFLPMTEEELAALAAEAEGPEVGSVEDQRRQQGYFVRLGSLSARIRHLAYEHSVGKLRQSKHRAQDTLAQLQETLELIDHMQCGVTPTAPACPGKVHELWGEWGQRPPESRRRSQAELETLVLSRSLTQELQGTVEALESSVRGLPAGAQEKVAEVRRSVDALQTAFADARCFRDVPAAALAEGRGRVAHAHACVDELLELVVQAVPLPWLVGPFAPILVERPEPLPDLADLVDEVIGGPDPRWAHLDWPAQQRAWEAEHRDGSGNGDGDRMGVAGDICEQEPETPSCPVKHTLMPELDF
Target sequence (Q8WTS1 whole entry, looked up): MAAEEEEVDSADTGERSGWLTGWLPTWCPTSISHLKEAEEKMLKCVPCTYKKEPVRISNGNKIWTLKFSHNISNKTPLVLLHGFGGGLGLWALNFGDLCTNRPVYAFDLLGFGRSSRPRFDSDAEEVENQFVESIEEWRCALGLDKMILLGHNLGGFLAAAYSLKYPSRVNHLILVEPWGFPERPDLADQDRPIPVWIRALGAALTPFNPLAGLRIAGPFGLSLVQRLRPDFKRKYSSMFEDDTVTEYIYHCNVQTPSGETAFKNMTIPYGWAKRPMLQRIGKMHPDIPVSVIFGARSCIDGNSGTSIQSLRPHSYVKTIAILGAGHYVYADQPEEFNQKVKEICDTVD
MC4R antag cAMP: human MC4R antagonism in cAMP assay. P32245. MC4R-expressing cells, MTII-stimulated cAMP, LANCE TR-FRET. inhibition, % at 6.5 µM. 360,000 compounds, 0.48% hits;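 active means inhibition above its plate's cutoff, the mean of tested wells on that plate plus 3 SD, cut at about 29% in these data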;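 further: 0% = Melanotan II alone and 100% = Melanotan II plus saturating MCL0020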
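Material: human MC4R-expressing U2OS cells. Probe or stimulus: Melanotan II challenge. Dosing: 6.5 µM single dose. Times: 30-min compound, 1-h challenge, 1-h detection, room temperature. Technique: TR-FRET with Eu-cAMP and labeled anti-cAMP, 671 nm. Replication: singlicate.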
PfGluPho conf: PfG6PD inhibition, single-dose confirmed. shares compounds with PfG6PD inh. recombinant PfGluPho, NADPH-diaphorase-resazurin fluorescence. inhibition, % at 20 µM. 2,400 compounds, 34% hits. AID 504753;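 active means inhibition of at least 50% at 20 µM in any single replicate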;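 further: 0% = DMSO with substrate and 100% = DMSO lacking glucose-6-phosphate substrate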
Diaphorase 10uM: inhibits diaphorase or oxidizes, flagging false PfG6PD hits; inhibition, % at 20 µM; 820 compounds, 39% hits; shares compounds with PfG6PD inh; AID 504862; diaphorase-coupled resazurin reduction, fluorescence, NADPH 10 uM;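 active means average inhibition reaching 50% or more with the compound at 20 µM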;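 further: resorufin red fluorescence formed as diaphorase reduces resazurin using NADPH; 0% = DMSO with enzyme and 100% = DMSO without enzyme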
Diaphorase 30uM: inhibits diaphorase or oxidizes, flagging false PfG6PD hits; shares compounds with PfG6PD inh; inhibition, % at 20 µM; 820 compounds, 29% hits; Diaphorase/resazurin coupled assay, resorufin fluorescence, 30 uM NADPH; AID 504863;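 active means inhibition averaging 50% or more, tested at 20 µM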;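 further: 0% = DMSO with enzyme and 100% = DMSO wells lacking diaphorase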
U2OS cAMP counter: counter-screen for MC4R antagonists: nonselective cAMP signaling inhibitors; parental U2OS, forskolin cAMP, LANCE TR-FRET; inhibition, % at 6.5 µM; shares compounds with MC4R antag cAMP; 1,600 compounds, 26% hits;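 active means mean inhibition over triplicates above the low-control well mean plus 3 SD, set per campaign, cut at about 13% in these data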;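 further: signal is single emission at 671 nm which falls as cellular cAMP rises; 0% = forskolin-stimulated wells and 100% = buffer without forskolin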
MC4R antag conf: human MC4R cAMP antagonism confirmation. shares compounds with MC4R antag cAMP. MC4R-expressing cells, MTII-stimulated cAMP, TR-FRET. inhibition, % at 6.5 µM. 1,600 compounds, 27% hits. AID 602195; in the data active means inhibition above about 29%;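 further: 0% = agonist stimulated wells alone and 100% = agonist stimulated wells plus saturating reference antagonist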
ABHD5 PLIN5 conf: confirmation of human ABHD5-PLIN5 interaction inhibitors; shares compounds with ABHD5-PLIN5 inh; biochemical ABHD5-PLIN5 interaction, luminescence; inhibition, % at 4 µM; 2,200 compounds, 67% hits; AID 651612; in the data active means inhibition above about 23%;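 further: 0% = DMSO vehicle wells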
HNF4 split-luc: active in HNF4 split-luciferase counter-screen for ABHD5-PLIN5 inhibitors; inhibition, % at 4 µM; HNF4 dimerization, luminescence, biochemical; 2,200 compounds, 77% hits; shares compounds with ABHD5-PLIN5 inh;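 active means mean inhibition across replicate wells exceeding the computed hit threshold, cut at about 13% in these data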;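 further: light from luciferase halves that rejoin when HNF4 fusion proteins dimerize; 0% = DMSO only wells and the 100% control is not given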
The depositor's hits bear a star; . = no result shown.

SMILES	MC4R ag barr	B2AR ag	PfG6PD inh	ABHD5-PLIN5 inh	MC4R antag cAMP	PfGluPho conf	others
COc1cc2c(cc1O)C[C@H]1c3c(cc(O)c(OC)c3-2)CCN1C	-0.2	-3.7	-3.1	-3.1	-4.6	.
N=c1n(CCO)c2ccccc2n1Cc1ccccc1	2.0	2.3	6.1	5.1	-8.5	.
CCCN1CCc2cc(O)cc3c2[C@H]1Cc1ccc(O)c(O)c1-3	-2.3	0.5	86.2*	-5.8	-14.1	77.3*	Diaphorase 10uM=18.8;Diaphorase 30uM=29.9
O=S(=O)(c1ccccc1)N1CCN(S(=O)(=O)c2ccccc2)c2ccccc21	0.9	13.2	111.5*	-8.3	-0.5	44.8
O=C1NC(=O)C(=Cc2ccc(-c3cc(Cl)ccc3[N+](=O)[O-])o2)C(=O)N1	-3.9	1.6	69.2*	-3.2	19.5	24.8
NS(=O)(=O)c1ccc(-c2ccc(C=C3C(=O)NC(=O)NC3=O)o2)cc1	2.1	6.1	77.7*	25.2*	-1.4	80.4*	Diaphorase 10uM=6.6;Diaphorase 30uM=2.5;ABHD5 PLIN5 conf=91.2*;HNF4 split-luc=95.2*
CNC(=O)Oc1ccc(-c2cn3cc(Cl)ccc3n2)cc1	-2.7	0.8	68.5*	3.8	-4.0	46.6
COc1ccc2oc3c(c2c1)NC(=O)CN=C3c1ccccc1	1.5	-1.1	-14.5	-0.9	31.4*	.	U2OS cAMP counter=3.7;MC4R antag conf=-7.9
Cn1cc(C=C2C(=O)NC(=O)NC2=O)c2ccccc21	1.7	5.6	-3.1	13.2	-8.7	.
CN1CCc2cc(O)cc3c2[C@H]1Cc1ccc(O)c(O)c1-3	-1.1	-8.5	86.1*	-2.6	-9.6	83.1*	Diaphorase 10uM=24.5;Diaphorase 30uM=6.2
CCOc1cc2[nH]c(=S)n(CCCC(=O)N3CCC4(CC3)OCCO4)c(=O)c2cc1OCC	-2.3	-2.1	11.8	-2.1	29.0*	.	U2OS cAMP counter=1.7;MC4R antag conf=8.1
COc1cc(/C=C/c2nc3ccccc3c(=O)n2-c2ccccc2O)ccc1O	0.4	-48.4	84.3*	3.7	21.4	38.7
Cc1ccc(S(=O)(=O)Oc2ccccc2C=C2C(=O)NC(=O)NC2=O)cc1	-1.7	.	19.4	21.4	5.8	.
CC1CC(C)CC(C)C(O)C(C#N)=CC=CCC(C2CCCC2C(=O)O)OC(=O)CC(O)C(C)C1 (stereo not given)	-3.2	13.2	1.1	-6.0	6.2	.
CC1=C(O)C(=O)C=C2C1=CC=C1C2(C)CCC2(C)C3CC(C)(C(=O)O)CCC3(C)CCC12C (stereo not given)	-2.2	105.0*	80.5*	95.4*	32.4*	71.1*	Diaphorase 10uM=-15.2;Diaphorase 30uM=-16.0;U2OS cAMP counter=-5.3;MC4R antag conf=17.4;ABHD5 PLIN5 conf=101.5*;HNF4 split-luc=106.0*
COc1cc2c(cc1O)[C@@H]1Cc3ccc(OC)c(O)c3CN1CC2	-0.9	-4.8	54.9	-10.5	-3.0	.
O=C1CN=C(c2ccccc2)c2ccccc2N1	-1.6	0.2	11.1	0.8	0.1	.
CCOc1ccc(-n2c(O)c(C=NCCN(CC)CC)c(=O)[nH]c2=O)cc1	0.9	2.1	-18.3	6.0	-4.5	.
CC(C)Nc1ccc(Nc2ccccc2)cc1	-6.1	1.4	106.2*	-8.6	8.1	52.1*	Diaphorase 10uM=-0.9;Diaphorase 30uM=8.3
O=C1NC(=O)C(=Cc2ccccc2[N+](=O)[O-])C(=O)N1	-1.4	2.1	36.5	-0.1	4.6	.
O=C1NC(=O)C(=Cc2csc3ccccc23)C(=O)N1	-0.6	23.8	65.2*	8.0	20.8	31.4
O=C1NC(=O)C(=Cc2cc3c(cc2[N+](=O)[O-])OCO3)C(=O)N1	-2.0	-2.0	33.1	21.2	0.1	.
CN1CCc2cc3c(c4c2C1Cc1ccccc1-4)OCO3 (stereo not given)	-0.1	3.4	88.9*	-10.1	4.5	24.2
O=c1[nH]sc2cc(F)ccc12	-2.5	4.4	63.3*	80.7*	-5.5	52.5*	Diaphorase 10uM=-5.0;Diaphorase 30uM=-9.3;ABHD5 PLIN5 conf=39.7*;HNF4 split-luc=112.7*
C=CCN1C(=O)NC(=O)/C(=C/c2ccoc2)C1=O	-1.0	29.8	5.2	0.9	8.2	.
SMILES	MC4R ag barr	B2AR ag	PfG6PD inh	ABHD5-PLIN5 inh	MC4R antag cAMP	PfGluPho conf	others
CC(C)=CCOc1c2occc2cc2ccc(=O)oc12	-1.3	-9.9	67.7*	-3.4	1.2	44.7
CC(=O)n1cc(C=C2C(=O)NC(=O)NC2=O)c2ccccc21	-2.1	11.4	66.4*	15.3	-13.9	-20.0
COC(=O)C1=C(c2ccc(OCc3ccccc3)cc2)C[C@@H]2CC[C@H]1N2C(=O)NCc1ccc(N(C)C)cc1	0.7	-3.5	13.8	-5.7	3.3	.
CCc1c(C)nc(N)nc1N1N=C1SC(C(C)=O)C(C)=O	0.4	1.7	-4.1	0.4	6.1	.
COCCNC(=O)c1c(N)n(Cc2ccco2)c2nc3ccccc3nc12	1.6	-4.8	59.9*	18.1	15.1	-2.4
O=c1ccc2c(O)c3ccoc3cc2o1	-0.7	-37.5	19.2	-1.5	-1.4	.
CNS(=O)(=O)c1ccc(-c2ccc(C=C3C(=O)NC(=O)NC3=O)o2)cc1	-1.0	-7.8	80.6*	24.8*	8.2	54.9*	Diaphorase 10uM=-12.4;Diaphorase 30uM=-15.6;ABHD5 PLIN5 conf=93.7*;HNF4 split-luc=98.5*
CCOc1ccc(CC2(CCc3ccncc3)C(=O)NC(=O)NC2=O)cc1	-1.4	-4.7	-4.8	-1.3	0.6	.
c1ccc(Nc2ccc3ccccc3c2)cc1	1.7	1.6	37.8	-16.2	-2.4	.
CS(=O)(=O)c1ccc(C2=C(CNC(=O)c3nccs3)[C@H]3CC[C@@H](C2)N3Cc2ccco2)cc1	-0.7	.	-3.0	-6.0	2.2	.
O=C1NC(=O)C(=Cc2ccc(-c3ccccc3[N+](=O)[O-])o2)C(=O)N1	-0.6	-7.7	87.9*	10.3	28.0	76.0*	Diaphorase 10uM=15.7;Diaphorase 30uM=4.7
CC1(C)CC[C@]2(C)CC[C@]3(C)C4C[C@@H]5OO[C@@]6(O5)C(CCCC6(C)C)[C@]4(C)CC[C@@]3(C)C2C1 (stereo not given in full)	2.8	11.2	11.2	1.7	22.1	.
COc1cccc(OCc2cc(C(=O)N3C[C@H]4C[C@@H](C3)c3cccc(=O)n3C4)no2)c1	1.0	8.2	-8.5	-6.3	4.1	.

Screening results as filed in PubChem BioAssay.
